# sPLA2-III inh: human group III sPLA2 inhibitors, primary screen, biochemical, QFRET, BODIPY PC-A2 liposome substrate; QFRET BODIPY PC-A2 liposome hydrolysis, fluorescence; inhibition, % at 12.2 µM; 0.56% of 370,000 active;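 active = inhibition above mean plus 3 SD of compounds lying within the high and low control bounds, cut at about 19% in these data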;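 note: 0% = median of test compound wells and 100% = no enzyme DMSO wells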
# Lipid droplet: inhibitors of hepatocyte lipid droplet formation, primary screen, imaging, high-throughput imaging, BODIPY stain. AML12 mouse hepatocytes, oleate lipid droplets. inhibition, % at 6.5 µM. 0.4% of 240,000 active;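 active = lipid droplet intensity inhibited by at least 50%, with more than 500 cells counted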
#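 Technique: fluorescence imaging, 20x objective, two fields per well / Assay system: AML12 hepatocytes (mouse) / Measure: % inhibition of lipid droplet signal / Doses: 6.5 µM single-point dosing / Incubation: overnight exposure / Reagent: 100 µM oleic acid challenge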
# M18AAP inhibitor: PfM18AAP inhibitors, malaria aminopeptidase, primary screen, biochemical, QFRET, recombinant enzyme. inhibition, % at 7.35 µM. 1.2% of 290,000 active. M18 aspartyl aminopeptidase (Plasmodium falciparum 3D7). H-Glu-NHMec fluorogenic cleavage;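 active = inhibition above the campaign mean inhibition over all tested compounds plus 3 SD, cut at about 28% in these data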;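 note: 0% = plate median of test compound wells and 100% = 2 mM ZnCl2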
# NRP1-CendR mod: modulators of CendR peptide binding to NRP-1, primary screen, biochemical, fluorescence polarization, uHTS | Neuropilin-1 (Homo sapiens), O14786 | inhibition, % at 25 µM | FAM-RPARPAR peptide binding to NRP-1 | 0.85% of 360,000 active;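 active = inhibition or corrected inhibition above about 18%, plus a signal ratio from 0.5 to 1.5, limit read from the data, passing the limit was not always enough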
# Target sequence (O14786 whole entry, looked up): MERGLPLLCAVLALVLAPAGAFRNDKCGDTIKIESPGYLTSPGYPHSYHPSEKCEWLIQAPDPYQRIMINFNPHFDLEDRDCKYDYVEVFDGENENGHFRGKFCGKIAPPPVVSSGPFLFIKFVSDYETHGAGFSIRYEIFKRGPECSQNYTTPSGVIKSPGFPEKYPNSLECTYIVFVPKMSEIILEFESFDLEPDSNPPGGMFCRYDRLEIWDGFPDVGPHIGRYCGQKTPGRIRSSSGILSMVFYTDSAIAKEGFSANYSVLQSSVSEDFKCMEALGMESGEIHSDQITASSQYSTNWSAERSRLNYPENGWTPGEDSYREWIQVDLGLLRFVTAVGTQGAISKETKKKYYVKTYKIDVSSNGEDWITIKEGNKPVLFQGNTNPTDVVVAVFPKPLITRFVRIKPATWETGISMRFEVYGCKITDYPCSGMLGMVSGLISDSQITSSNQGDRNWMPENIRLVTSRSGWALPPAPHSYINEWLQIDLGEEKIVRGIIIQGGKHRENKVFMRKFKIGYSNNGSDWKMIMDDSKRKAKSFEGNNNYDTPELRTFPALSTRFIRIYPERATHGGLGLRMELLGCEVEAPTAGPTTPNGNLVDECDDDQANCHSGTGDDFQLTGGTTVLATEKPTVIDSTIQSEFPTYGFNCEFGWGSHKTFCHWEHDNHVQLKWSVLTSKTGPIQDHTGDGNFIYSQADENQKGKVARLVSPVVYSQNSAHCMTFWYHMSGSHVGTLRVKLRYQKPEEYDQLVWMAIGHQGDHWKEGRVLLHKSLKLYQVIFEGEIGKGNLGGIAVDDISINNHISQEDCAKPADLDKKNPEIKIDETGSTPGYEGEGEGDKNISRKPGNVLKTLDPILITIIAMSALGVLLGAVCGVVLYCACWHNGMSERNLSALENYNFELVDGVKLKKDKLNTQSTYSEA
# Arr AP2 block: inhibitors of beta-arrestin/AP2 binding, primary screen, biochemical, GPCR trafficking, flow cytometry. 0.31% of 340,000 active. AID 504490, 2011. inhibition, % at 10 µM. FITC-arrestin peptide / GST-AP2 beads; AP2 beta2 appendage carries R879A mutation;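 active = inhibition above a set limit, near 3 SD of compounds lacking own fluorescence, cut at about 54% in these data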;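 note: plate controls were DMSO wells for no effect and 5 µM unlabelled arrestin peptide for full effect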
#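 System: GST-AP2 R879A glutathione beads. Medium: PBS with 0.05% Tween 20 and 0.1% BSA. Also added: FITC-arrestin peptide, 50 nM. Incubation: 12 min plus 1 h, RT. Measured by: high-throughput flow cytometry of beads, ex 488, em 535 nm. Evaluation: percent drop in bead-associated FITC signal.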
# m5-HT2A agonist: mouse Htr2a agonists via beta-arrestin recruitment, primary screen, cell-based, luminescence. 0.66% of 360,000 active. 5-hydroxytryptamine receptor 2A (Mus musculus), P35363. activation, % at 7.6 µM. CHO-K1 mHTR2A beta-arrestin complementation; percent of 30 µM serotonin response;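 active = activation above a run cutoff, the mean activation of all tested compounds plus 3 SD, cut at about 14% in these data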;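 note: 0% = plate median of compound wells and 100% = 30 µM serotonin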
# OPRM1 ag: OPRM1 agonists via beta-arrestin recruitment, confirmation, counter-screen for mouse HTR2A agonist project, cell-based, luminescence, single concentration; U2OS OPRM1 beta-arrestin PathHunter; DMSO 0%, DAMGO 9.3 µM 100%; AID 624380, 2012; shares compounds with m5-HT2A agonist; 5.3% of 2,300 active; activation, % at 9.3 µM;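 active = mean activation above the mean of DMSO-only wells plus 3 SD, cut at about 0.5% in these data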
# HTR2A ag conf: mouse HTR2A agonists, beta-arrestin recruitment, confirmation, cell-based, luminescence, CHO-K1 PathHunter, triplicate. shares compounds with m5-HT2A agonist. DMSO 0%, 30 µM serotonin 100%. activation, % at 7.6 µM. 19% of 2,300 active. AID 624381, 2012;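 active = mean activation across triplicates above the hit threshold derived in the original primary screen, cut at about 15% in these data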
# * = called active by the depositor; . = not tested or not shown; ! = not confirmed by another sample. Hits are enriched below; roughly 3.3% of the tested compounds scored in any of these assays.
SMILES,sPLA2-III inh,Lipid droplet,M18AAP inhibitor,NRP1-CendR mod,Arr AP2 block,m5-HT2A agonist,OPRM1 ag,HTR2A ag conf
Clc1ccc(-c2nc3ccc(Cl)cn3c2CN2CCCCC2)cc1,10.1,0.9,1.0,-4.3,6.3,1.7,.,.
O=S1(=O)NCC2(CC2)CN1Cc1ccccc1,-0.9,.,.,-2.5,.,-1.0,.,.
c1ccc(CNCCc2ccc3c(c2)OCO3)nc1,3.9,5.2,-2.2,6.1,3.8,4.0,.,.
COC1C(O)C(C)OC(OC2CCC3(C)C(CCC4C3C(O)CC3(C)C(C5=CC(=O)OC5)CCC43O)C2)C1O (stereo unspecified),6.7,.,.,-6.5,9.3,5.5,.,.
Cc1[nH]c2ccccc2c1C(=O)CN1CC=C(c2ccccc2)CC1,-4.9,-27.1,2.5,-3.3,9.9,-7.1,.,.
O=C(Cc1ccccc1)N1CCN(Cc2ccccc2Cl)CC1,-1.3,.,8.3,4.4,49.0,21.7*,-0.7,2.0
CN1C[C@H](CO)C[C@@H]2c3cccc4[nH]cc(c34)C[C@H]21,-0.2,-5.0,9.4,8.1,9.1,23.1*,-0.2,112.8*
O=C(Nc1cccc(C(F)(F)F)c1)OC1CN2CCC1CC2 (stereo unspecified),-9.8,-0.6,-11.4,8.8,8.0,-9.2,.,.
CN1CCN(C(=O)Cc2ccccc2)CC1,2.0,-12.0,-3.1,0.2,9.8,20.3*,-0.8,0.7
Cc1ccc(CNCCc2ccc(F)cc2)s1,-7.3,6.6,0.4,5.3,-14.8,-1.4,.,.
CC[C@@H]1C(=O)OC[C@@H]1Cc1cncn1C,-5.2,.,.,0.3,-8.4,-2.9,.,.
Cc1c(N=Cc2c(O)n(CCc3ccc(F)cc3)c(=O)[nH]c2=O)c(=O)n(-c2ccccc2)n1C,-0.7,-22.0,-3.3,-5.7,-11.2,-3.3,.,.
N#Cc1ccccc1Cn1cc(C(=O)c2ccccc2F)c2ccccc21,-15.7,-1.7,-0.9,-12.3,7.5,-8.8,.,.
FC(F)(F)c1ccc(CNCCc2c[nH]c3ccccc23)cc1,12.9,-38.7,-4.9,3.1,38.1,1.5,.,.
COC(=O)C1(F)C(=O)NC(=O)NC1O (stereo unspecified),14.8,.,.,11.4,.,-1.8,.,.
COc1ccc(CCNCc2sccc2C)cc1OC,2.3,7.6,-12.8,2.4,5.7,32.2*,-0.4,9.1
COc1ccc(CN2CC=C(c3ccc(F)cc3)CC2)cc1Br,-5.7,3.1,3.0,-2.4,5.1,-0.8,.,.
O=C(Oc1c(Cl)cc(Cl)c2ccccc12)N1CCCCC1,-2.1,1.4,0.8,-6.6,8.2,14.6*,0.2,5.5
Brc1cccc(CNCCc2ccc3c(c2)OCO3)c1,4.1,4.0,-5.3,9.8,18.9,21.2*,1.4*,21.0*
CC[C@@H]1C(=O)OC[C@@H]1Cc1cncn1C,-0.4,1.3,-6.3,-4.8,-2.1,17.8*!,-0.3,3.8
COc1ccc(CCNCc2ccc(C)s2)cc1OC,1.7,-3.1,0.4,6.4,35.0,15.5*,-0.4,-1.2
C=CCn1c(O)c(C(CC)=NCCCO)c(=O)[nH]c1=O,1.2,.,2.9,6.2,0.7,1.5,.,.
CC12CC3CC(C)(C1)CC(N)(C3)C2,17.8,-4.7,0.6,-1.8,-2.2,18.0*!,-0.5,3.7
CC1(C)C(c2ccccc2)=NC(c2cccnc2)N1O (stereo unspecified),2.1,-0.1,2.0,-4.3,12.0,2.8,.,.
COc1ccc(CCNCc2cccn2C)cc1OC,-1.2,11.5,12.3,-4.8,-5.7,25.1*,-0.7,13.8
SMILES,sPLA2-III inh,Lipid droplet,M18AAP inhibitor,NRP1-CendR mod,Arr AP2 block,m5-HT2A agonist,OPRM1 ag,HTR2A ag conf
CC1=NN=C(c2ccc(N)cc2)c2cc3c(cc2C1)OCO3,18.1,.,.,-7.6,-0.9,31.4*,-0.5,39.8*
Clc1ccc(C(c2ccc(Cl)cc2)n2cc[n+](CC(OCc3ccc(Cl)cc3Cl)c3ccc(Cl)cc3Cl)c2)cc1 (stereo unspecified),-87.6,.,.,4.7,4.2,12.3,.,.
Clc1cccc(N2CCNCC2)n1,4.0,-5.1,-8.1,-1.3,-5.5,38.6*,-0.5,23.7*
CC[C@H](C)[C@@H]1NC(=O)[C@@H](CC(C)C)NC(=O)[C@H](C(C)C)NC(=O)[C@H]2CSSC[C@H](NC1=O)C(=O)N2,10.7,.,.,2.7,.,56.8*,1.7*,40.5*
CO[C@H]1C=CCCC=CC(=O)O[C@H]([C@H](C)C(=O)CCCC2CC(=O)NC(=O)C2)C(C)=C[C@@H](C)[C@@H]1O,-3.3,.,.,-3.8,.,0.6,.,.
Cn1c(O)c(C(=O)c2ccccc2)c(=O)n(C)c1=O,3.8,16.4,4.1,12.5,-5.1,17.6*,-0.4,-0.7
Clc1cccc(CNCCc2c[nH]c3ccccc23)c1,-2.3,0.6,6.3,2.4,8.1,41.7*,-0.1,19.2*
Cn1c(O)c(C(=O)c2ccccc2F)c(=O)n(C)c1=O,-5.1,1.0,0.4,-6.3,-8.1,-3.8,.,.
COc1cc2cc(C(=O)N3CC(COS(C)(=O)=O)c4ccc(O)cc43)[nH]c2c(OC)c1OC (stereo unspecified),.,.,.,-10.0,6.9,-3.3,.,.
N#CC1c2ccccc2C=CN1C(=O)c1ccc(N(CCCl)CCCl)cc1 (stereo unspecified),7.9,.,.,0.0,.,23.8*,-0.2,-4.8
N#CC12CNCC1CN=N2 (stereo unspecified),3.9,8.7,-1.8,9.7,-9.3,22.5*,-0.4,3.5
Cn1cccc1CNCCc1ccc(F)cc1,1.1,-26.1,3.1,-3.0,9.6,7.4,.,.
Cc1cc(=O)oc2c(C)c(OCC(=O)N3CCC(C(=O)O)(c4ccccc4)CC3)ccc12,13.5,-10.1,-7.0,-0.7,0.5,4.7,.,.
Cc1nc2cc(OC(=O)N(C)Cc3cccc(-c4ccncc4)c3)ccc2s1,.,.,.,-7.1,.,19.8*,-0.4,-4.2
O=C1NC(=O)N(c2ccccc2)C(=O)/C1=C/C=C/c1ccco1,-9.8,-3.9,23.5,-97.0,-14.9,-1.9,.,.

# Source: PubChem
